# Measured values taken from ChEMBL document CHEMBL1828528, “Acyclic nucleoside thiophosphonates as potent inhibitors of HIV and HBV replication” (Eur J Med Chem, 2011).
# pEC50, pIC50: −log10 of the molar value.
# How the values were obtained:
# [1] = molecular target: Human immunodeficiency virus type 1 reverse transcriptase (Human immunodeficiency virus 1, UniProt Q72547); assay: Inhibition of wild-type HIV1 subtype B reverse transcriptase assessed as incorporation of [3H]dTTP
# Outline: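 Recombinant clade B HIV-1 WT RT p66/p51, co-expressed with protease in E. coli, affinity-purified and active-site titrated. Diphosphate forms assayed on activated calf thymus DNA with [3H]dTTP. Aliquots spotted in duplicate on DE81 discs, washed with ammonium formate pH 8.0 and ethanol, then scintillation counted. IC50 averaged over ≥3 independent experiments.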
# [2] = test system: Human immunodeficiency virus 1; assay: Antiviral activity against HIV1 clade B isolate 2056 infected in human H9 cells assessed as inhibition of viral replication; format: functional, organism-based; settings: Human immunodeficiency virus 1, clade B isolate 2056, H9
# Outline: (§1)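 H9 cells infected with HIV-1 clinical isolates of clades A, B, C, D, A/E, F and G, in the presence of graded compound concentrations. EC50 is the concentration reducing viral replication by 50%.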
# [3] = Cytotoxicity against human HEL cells assessed as alteration in cellular morphology by microscopic analysis; format: cell-based
# Outline: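 Uninfected confluent Vero, CrFK, HEL or HeLa cultures incubated with serial compound dilutions (up to 200 μM) for the same period as the antiviral assays. Minimal toxic concentration is the lowest giving microscopically detectable alteration of cell morphology.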
# Human alphaherpesvirus 1 [4] = assay: Antiviral activity against TK-deficient and ACR-resistant Herpes simplex virus type 1 KOS infected in HEL cells assessed as inhibition of virus-induced cytopathic effect; format: functional, organism-based; settings: Human alphaherpesvirus 1, KOS
# Outline: (§2)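 Confluent HEL cell monolayers inoculated with 100 CCID50 of virus. Compounds added after a 1–2 h adsorption period. Virus-induced cytopathic effect scored microscopically at 3 days post infection as % of untreated controls. EC50 derived from graphical plots.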
# [5] = test system: Human immunodeficiency virus 1; assay: Antiviral activity against 100 TCID50 wild-type Human immunodeficiency virus 1 3B infected in CEM cells assessed as inhibition of syncytia formation after 4 days by microscopic analysis; format: functional, organism-based; settings: CCRF-CEM, 96 h
# Outline: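 Human CEM cells (~3 × 10^5 cells/cm3) infected with 100 CCID50/mL HIV-1 IIIB and seeded into wells holding compound dilutions. After 4 days at 37 °C, giant-cell (syncytium) formation was scored microscopically. EC50 is the concentration inhibiting syncytia formation by 50%.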
# [6] = test system: Human immunodeficiency virus 1; assay: Antiviral activity against HIV1 clade G isolate 3187 infected in human H9 cells assessed as inhibition of viral replication; format: functional, organism-based; settings: Human immunodeficiency virus 1, clade G isolate 3187, H9; outline: as §1
# Human alphaherpesvirus 1 [7] = assay: Antiviral activity against Herpes simplex virus type 1 KOS infected in HEL cells assessed as inhibition of virus-induced cytopathic effect; format: functional, organism-based; settings: Human alphaherpesvirus 1, KOS; outline: as §2
# [8] = test system: Human immunodeficiency virus 1; assay: Antiviral activity against HIV1 clade B isolate 1722 infected in human H9 cells assessed as inhibition of viral replication; format: functional, organism-based; settings: Human immunodeficiency virus 1, clade B isolate 1722, H9; outline: as §1
# Vaccinia virus = assay: Antiviral activity against Vaccinia virus infected in HEL cells assessed as inhibition of virus-induced cytopathic effect; format: functional, organism-based; settings: Orthopoxvirus vaccinia; outline: as §2
# [9] = test system: Human immunodeficiency virus 1; assay: Antiviral activity against HIV1 clade F isolate 2338 infected in human H9 cells assessed as inhibition of viral replication; format: functional, organism-based; settings: Human immunodeficiency virus 1, clade F isolate 2338, H9; outline: as §1
# Hepatitis B virus [10] = assay: Antiviral activity against Hepatitis B virus infected in human HepAD38 cells assessed as reduction in viral DNA level after 6 days by real time quantitative PCR analysis; format: functional, organism-based; settings: HePAD38, 144 h
# Outline: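 Tetracycline-regulated HepAD38 cells (5 × 10^5) induced after 2–3 days by PBS wash and feeding with medium lacking tetracycline and G418, with or without compound. Medium changed at day 3. Intracellular HBV DNA quantified by TaqMan Q-PCR at day 6 post induction against a full-genome plasmid standard curve, expressed as % of untreated. Actives retested.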
# Human alphaherpesvirus 2 = assay: Antiviral activity against Herpes simplex virus type 2 G infected in HEL cells assessed as inhibition of virus-induced cytopathic effect; format: functional, organism-based; settings: Human alphaherpesvirus 2, strain G; outline: as §2
# [11] = test system: Human immunodeficiency virus 1; assay: Antiviral activity against 125 TCID50 wild type HIV1 LAI infected in human H9 cells assessed as reduction in viral replication measured on day 7 post infection by reverse transcriptase activity; format: functional, organism-based; settings: Human immunodeficiency virus 1, LAI, H9, 168 h
# Outline: (§3)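 PHA-P-activated PBMC (1.5 × 10^5; donor cells stimulated 3 days with 1 μg/mL PHA-P plus 5 IU/mL IL-2) or H9 cells (5 × 10^5) in RPMI-1640/10% FCS. Cells pre-treated 30 min with graded compound concentrations, then infected with HIV-1 LAI (100 or 125 TCID50). Supernatant RT activity read on day 7. EC50 from quadratic fit of % inhibition; triplicates, PBMC repeated with a second donor.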
# [12] = test system: Human immunodeficiency virus 1; assay: Antiviral activity against 100 TCID50 wild type HIV1 LAI infected in human PBMC assessed as reduction in viral replication measured on day 7 post infection by reverse transcriptase activity; format: functional, organism-based; settings: Human immunodeficiency virus 1, LAI, 168 h; outline: as §3
# [13] = Cytotoxicity against human HepAD38 cells; format: cell-based
# [14] = Cytotoxicity against human HuH7 cells; format: cell-based; settings: Huh-7 cells
# [15] = (§4) Cytotoxicity against human CEM cells; format: cell-based, CCRF-CEM; settings: CCRF-CEM (CEM) cells
# Outline: (§5)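 Mock-infected CEM cells cultured alongside the anti-HIV assay with compound dilutions for 4 days at 37 °C. CC50 is the concentration inhibiting CEM cell proliferation by 50%.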
# [16] = test system: Human immunodeficiency virus 1; assay: Antiviral activity against HIV1 clade C isolate 4110 infected in human H9 cells assessed as inhibition of viral replication; format: functional, organism-based; settings: Human immunodeficiency virus 1, clade C isolate 4110, H9; outline: as §1
# [17] = test system: Human immunodeficiency virus 1; assay: Antiviral activity against HIV1 clade D isolate 1649 infected in human H9 cells assessed as inhibition of viral replication; format: functional, organism-based; settings: Human immunodeficiency virus 1, clade D isolate 1649, H9; outline: as §1
# [18] = Cytotoxicity against […]-activated human PBMC on day 7 by MTT assay; format: cell-based
# Outline: (§6)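 Uninfected PHA-P-activated PBMC and H9 cells exposed to graded compound concentrations. Viability by MTT on day 7. CC50 from quadratic fit of % viability against concentration; triplicates.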
# [19] = test system: Human immunodeficiency virus 1; assay: Antiviral activity against HIV1 clade A isolate 4113 infected in human H9 cells assessed as inhibition of viral replication; format: functional, organism-based; settings: Human immunodeficiency virus 1, clade A isolate 4113, H9; outline: as §1
# [20] = Cytotoxicity against […]-activated human H9 cells on day 7 by MTT assay; format: cell-based; outline: as §6
# [21] = test system: Human immunodeficiency virus 1; assay: Antiviral activity against HIV1 clade C isolate 2914 infected in human H9 cells assessed as inhibition of viral replication; format: functional, organism-based; settings: Human immunodeficiency virus 1, clade C isolate 2914, H9; outline: as §1
# [22] = test system: Human immunodeficiency virus 1; assay: Antiviral activity against HIV1 clade B isolate 2101 infected in human H9 cells assessed as inhibition of viral replication; format: functional, organism-based; settings: Human immunodeficiency virus 1, clade B isolate 2101, H9; outline: as §1
# [23] = test system: Human immunodeficiency virus 2; assay: Antiviral activity against 100 TCID50 wild-type Human immunodeficiency virus type 2 ROD infected in C8166 cells assessed as inhibition of syncytia formation after 4 days by microscopic analysis; format: functional, organism-based; settings: Human immunodeficiency virus 2, ISOLATE ROD, C8166, 96 h
# [24] = test system: Human immunodeficiency virus 1; assay: Antiviral activity against 6250 TCID50 wild type HIV1 LAI infected in human H9 cells assessed as reduction in viral replication measured on day 7 post infection by reverse transcriptase activity; format: functional, organism-based; settings: Human immunodeficiency virus 1, LAI, H9, 168 h
# Outline: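 H9 cells in RPMI-1640/10% FCS given graded compound concentrations, then infected with a high inoculum of 6250 TCID50 HIV-1 LAI. Supernatant reverse transcriptase activity measured on day 7 post infection. EC50 taken as the concentration giving 50% reduction of viral replication.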
# [25] = test system: Human immunodeficiency virus 1; assay: Antiviral activity against HIV1 clade A/E isolate 2165 infected in human H9 cells assessed as inhibition of viral replication; format: functional, organism-based; settings: Human immunodeficiency virus 1, clade A/E isolate 2165, H9; outline: as §1
# CCRF-CEM = assay: as §4; format: cell-based; settings: ccrf-cem; outline: as §5
# Hepatitis B virus [26] = assay: Antiviral activity against Hepatitis B virus infected in human HuH7 cells assessed as reduction in viral DNA level treated day 3 to day 8 post transfection by real time quantitative PCR analysis; format: functional, organism-based; settings: Huh-7
Compound,pIC50 [1],pEC50 [2],MCC [3] [µM],pEC50 (Human alphaherpesvirus 1 [4]),pEC50 [5],pEC50 [6],pEC50 (Human alphaherpesvirus 1 [7]),pEC50 [8],pEC50 (Vaccinia virus),pEC50 [9],pEC50 (Human alphaherpesvirus 2),pEC50 [11],pEC50 [12],CC50 [13] [µM],CC50 [14] [µM],pEC50 [16],pEC50 [17],CC50 at 7 day [18] [µM],pEC50 [19],pEC50 [21],also measured
Nc1ncnc2c1ncn2CCOCP(=O)(S)OP(=O)(O)OP(=O)(O)O (stereo not given),5.17,–,–,–,–,–,–,–,–,–,–,–,–,–,–,–,–,–,–,–,–
C[C@H](Cn1cnc2c(N)ncnc21)OCP(=O)(O)O [TENOFOVIR ANHYDROUS],–,5.90,> 200,< 3.70,5.39,6.82,< 3.70,6.16,< 3.70,7.40,< 3.70,6.64,5.47,> 150,> 150,6.08,7.00,> 100,5.25,6.47,pEC50 (Hepatitis B virus [10]): 5.64; CC50 [15]: > 250 µM; CC50 at 7 day [20]: > 100 µM; pEC50 [22]: 6.62; pEC50 [23]: 5.15; pEC50 [24]: 5.08; pEC50 [25]: 6.29
Nc1ncnc2c1ncn2CCOCP(=O)(O)OP(=O)(O)OP(=O)(O)O,5.15,–,–,–,–,–,–,–,–,–,–,–,–,–,–,–,–,–,–,–,–
C[C@H](Cn1cnc2c(N)ncnc21)OCP(=O)(O)OP(=O)(O)OP(=O)(O)O,4.95,–,–,–,–,–,–,–,–,–,–,–,–,–,–,–,–,–,–,–,–
Nc1ncnc2c1ncn2CCOCP(=O)(O)O [ADEFOVIR],–,5.99,> 200,4.70,5.26,6.66,4.05,5.73,< 3.70,6.72,4.70,5.96,5.49,> 150,> 150,5.56,6.49,> 30,4.75,5.84,CC50 (CCRF-CEM): 85 µM; pEC50 (Hepatitis B virus [26]): 5.22; pEC50 [22]: 5.45; pEC50 [23]: 5.15; pEC50 [24]: 5.10; pEC50 [25]: 6.49
C[C@H](Cn1cnc2c(N)ncnc21)OCP(=O)(S)OP(=O)(O)OP(=O)(O)O (stereo not given in full),4.86,–,–,–,–,–,–,–,–,–,–,–,–,–,–,–,–,–,–,–,–
